Screens (PubChem)
HNF4A DNA FP – change in binding of human HNF4 alpha to DNA; AID 1224865; activity change, % at 10 µM; HNF4a-FITC DNA binding, fluorescence polarization, 1 h; 360,000 tested, 0.3% active; in the data active = activity change above about 30%, passing the limit was not always enough
TPT1 inhibitor – blocks Candida albicans tRNA 2'-phosphotransferase; 300,000 tested, 0.81% active; inhibition, % at 5 µM; recombinant caTPT1, FP RNA substrate dephosphorylation; AID 1962;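 active = inhibition above the mean of all tested compounds plus 3 SD, set per screening campaign, cut at about 24% in these data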;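 note: plate controls were DMSO alone for no effect and ferristatin control at 100 nM for full effect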
NR1D1 modulator – Rev-erb alpha (human) modulation. Rev-erbα–FITC-DNA binding, fluorescence polarization, 90 min. activity, % at 10 µM. 370,000 tested, 0.79% active;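 active = activity above about 14%, limit read from the data; passing the limit was not always enough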;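 note: 0% = DMSO wells with 35 nM protein and 100% = DMSO wells with 750 nM protein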
Target sequence (P20393 whole entry, looked up): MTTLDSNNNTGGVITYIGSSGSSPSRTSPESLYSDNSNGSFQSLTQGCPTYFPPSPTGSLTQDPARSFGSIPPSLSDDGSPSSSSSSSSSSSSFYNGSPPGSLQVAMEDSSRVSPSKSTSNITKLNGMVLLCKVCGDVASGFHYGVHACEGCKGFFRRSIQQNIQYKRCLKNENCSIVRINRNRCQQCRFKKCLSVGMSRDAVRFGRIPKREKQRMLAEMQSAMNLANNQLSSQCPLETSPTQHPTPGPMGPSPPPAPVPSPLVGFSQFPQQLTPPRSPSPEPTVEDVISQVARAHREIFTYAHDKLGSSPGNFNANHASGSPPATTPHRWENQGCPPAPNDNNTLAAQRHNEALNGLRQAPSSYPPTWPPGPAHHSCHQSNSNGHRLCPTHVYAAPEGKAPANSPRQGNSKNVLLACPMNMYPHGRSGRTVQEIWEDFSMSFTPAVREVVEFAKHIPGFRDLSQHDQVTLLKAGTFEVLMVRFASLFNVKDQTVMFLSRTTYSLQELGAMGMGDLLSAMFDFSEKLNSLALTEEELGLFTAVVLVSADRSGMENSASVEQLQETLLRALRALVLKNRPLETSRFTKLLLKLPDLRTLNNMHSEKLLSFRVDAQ
CSN inh – inhibitors of human CSN-mediated cullin deneddylation; Purified CSN, SCF-Nedd8-OG deneddylation, fluorescence polarization; inhibition, % at 12.5 µM; Q92905; AID 651999; 360,000 tested, 0.38% active;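 active = pattern-corrected inhibition above about 35%, with an unprinted fluorescence ratio check between 0.5 and 1.5, limit read from the data, passing the limit was not always enough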;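 note: 0% = enzyme with substrate and 100% = substrate without enzyme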
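Assay system: purified human Csn5 enzyme expressed in HEK293T cells; Input: 0.24 nM Csn5 enzyme, final concentration; Reagent: 10 nM SCFSkp2-Nedd8OG; Compound dosing: 12.5 µM single point; Times: reaction 90 min, room temperature; Technique: fluorescence polarization readout.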
Rev-erbA confirm – Rev-erb alpha (human) modulation, hit confirmation. shares compounds with NR1D1 modulator. Rev-erb alpha FITC-DNA binding, fluorescence polarization, 90 min. activation, % at 25 µM. 3,000 tested, 61% active. AID 1259319;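 active = activation at or above a set limit, or at least 3 SD above the negative control mean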;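 note: 0% = 35 nM protein with DMSO and 100% = 750 nM protein high control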
RORg counter – RORgamma DNA-binding activity, dose-response counter-screen. purified RORgamma protein-FITC-DNA binding, fluorescence polarization. shares compounds with NR1D1 modulator. IC50, µM. 910 tested, 8% active;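 active = Compounds whose fitted half-maximal concentration for disrupting protein-DNA binding is below 10 micromolar; the record names Rev-erb in its text, so the target is in doubt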
Starred values were filed as active, the others as inactive; i = inactive; / = no result shown. In the library only some 1.7% were active in any assay of this set; here they are far more common.

SMILES	HNF4A DNA FP	TPT1 inhibitor	NR1D1 modulator	CSN inh	Rev-erbA confirm	others
Cc1cc2ccccc2nc1SCC(=O)N1c2ccccc2CC1C (centres undefined)	-4	5	147*	-1	-2
CCN(C)C(=O)CN1C(=O)C2CCCCN2C(=O)c2ccccc21 (centres undefined)	/	/	4	/	/
CCN(CC)C(=O)CC[C@H]1CC[C@]2(CCCN(Cc3ccncc3)C2)O1	/	/	6	/	/
O=c1oc(C2(O)CCCCC2)cc2ccc(-c3ccc4[nH]ccc4c3)cc12	-1	/	22*	0	11
COc1ccc(Cl)cc1C(=O)Nc1ccc(Br)c(C)n1	-7	-2	28*	-1	4
O=[N+]([O-])c1ccc(Oc2cccc(F)c2)c2ccncc12	-1	2	14*	-1	9
O=C(CSc1nc2ccccc2nc1N1CCCCC1)N1CCN(S(=O)(=O)c2cc(Cl)ccc2Cl)CC1	/	/	28*	/	30*	RORg counter=>40
NC(=O)c1ccc[n+]([C@@H]2O[C@H](COP(=O)([O-])OP(=O)(O)OC[C@H]3O[C@@H](n4cnc5c(N)ncnc54)[C@H](O)[C@@H]3O)[C@@H](O)[C@H]2O)c1	/	/	-3	/	/
CC(=O)Nc1ccc(S(=O)(=O)Nc2onc(C)c2C)cc1	/	/	-2	/	/
O=C(CSc1nc2c(c(C(F)(F)F)n1)CCc1ccccc1-2)NCc1ccccc1	2	-3	97*	0	40*	RORg counter=i
COc1ccc(-c2nnc(SCC(=O)NN=C(C)c3cccc4ccccc34)n2-c2ccccc2)cc1	/	/	11	/	/
O=[N+]([O-])c1ccc(CN2[C@H](COCc3ccccc3)C=CS2(=O)=O)cc1	/	/	-2	/	/
O=[N+]([O-])c1ccc(-c2nc(Nc3cccc(O)c3)c3ccccc3n2)cc1	4	0	28*	-2	3
CCOC(=O)N1CCN(c2nc(-c3cccs3)cc(C(F)(F)F)n2)CC1	-5	4	22*	1	9
O=C(O)Cc1cn(-c2ccccc2)nc1-c1ccccc1	2	-2	-1	-6	/
C=CCNc1cccc2c1S(=O)(=O)N[C@@H](CC(C)C)CO2	/	/	-1	/	/
COC(=O)C1=C(C)N(C)C(=NCc2cccc(C(F)(F)F)c2)NC1c1cccc(Cl)c1 (centres undefined)	/	/	-6	/	/
Cc1cccnc1NC(=O)c1cc2ccccc2oc1=O	0	-3	43*	-1	7
Cc1c(/C(O)=C2\C(=O)C(=O)N(CCN(C)C)C2c2cccs2)cnn1-c1ccccc1 (centres undefined)	0	-5	19*	2	27*
COc1ccc(Cl)cc1CC1(C)C(=O)Nc2ccc(-c3ccccc3OC)cc21 (centres undefined)	0	/	50*	4	55*	RORg counter=>40
COC(=O)[C@]12C[C@H](CC(=O)NCc3cccc4ccccc34)C(=O)N(CCc3ccc(OC)c(OC)c3)C1=C[C@H](C(C)(C)C)O[C@@H]2C	/	/	5	/	/
O=C1/C(=C/c2cccnc2)Sc2ccccc21	1	1	7	2	/
CC1Cc2cc(S(=O)(=O)N3CCN(c4ccccc4)CC3)ccc2N1C(=O)C1CC1 (centres undefined)	1	0	-3	5	/
Cc1cc(C)n2nc(SCC(=O)NC3CCCCC3)nc2n1	2	-3	1	0	/
CCOc1ccc(Oc2ccc(NC(=O)CSc3nncn3C)cc2)cc1	-6	/	1	4	/
SMILES	HNF4A DNA FP	TPT1 inhibitor	NR1D1 modulator	CSN inh	Rev-erbA confirm	others
CN(C)C=Nc1nc2c(Br)ccc(Br)c2cc1C(=O)NCC(C)(C)C	/	/	23*	/	40*	RORg counter=>40
CC(OC(=O)c1cc2c(ccc3ccccc32)oc1=O)c1nc2ccccc2s1 (centres undefined)	6	-1	54*	-3	33*	RORg counter=>40
COCCN(Cc1cc2cc(C)ccc2n2nnnc12)C(=S)Nc1ccccc1C	0	0	87*	2	40*	RORg counter=>40
O=C(Nc1ccc(OC(=O)c2ccccc2)c(-c2nc3ccccc3s2)c1)c1ccccc1	10	-1	18	-2	/
CCCCCCCCNS(=O)(=O)/C=C/c1ccc(OC)cc1CNC(=O)OC(C)(C)C	/	/	-3	/	/
Cc1nc2c(ccc3nc(NC(=O)c4ccc5c(c4)OCCO5)sc32)s1	21	-3	56*	45*	27*
O=C(CN1C(=O)c2cccc3cccc1c23)N1CCN(c2cccc(Cl)c2)CC1	-3	-1	49*	-4	27*
CN(CC(=O)Nc1ccc(F)cc1)C(=O)COC(=O)CNC(=O)c1sc2ccccc2c1Cl	-2	-1	23*	3	9
CC(C)COc1ccc(C(=O)Nc2scc(-c3ccc(Cl)cc3Cl)c2C(N)=O)cc1	-3	0	31*	-5	29*
Cc1ccc(S(=O)(=O)NC[C@H]2CN(S(=O)(=O)c3ccc(C)cc3)[C@@H](Cc3ccccc3)CO2)cc1	/	/	8	/	/
CCc1nnc(NC(=O)CSc2ncnc3c2oc2ccccc23)s1	16	-4	98*	6	21*
COc1cc2c(cc1OC)CN(C(=O)CSc1nc(N)c(C#N)cc1C#N)CC2	8	3	37*	8	47*	RORg counter=>40
CCOC(=O)/C=C1/SCC(=O)N1CCOc1cccc(Br)c1	-1	/	24*	-2	12*
O=C(CSc1ncccc1-c1nc2ccccc2[nH]1)N1CCc2ccccc21	2	0	28*	-1	25*
O=C(CSc1nc2c(c(C(F)(F)F)n1)CCc1ccccc1-2)NCc1ccc(F)cc1	2	-4	60*	-1	13
CC1CCC(NC(=O)c2cc3c(=O)n(C)c4ccccc4c3n2C)CC1 (centres undefined)	-5	1	-2	0	/
CCOc1ccc(C(=O)Nc2ccc(N3CCN(C)CC3)cc2)cc1Br	2	0	-6	4	/
Cc1ccc(C)c(NC(=O)c2cccc3c2-c2ccccc2C3=O)c1	/	/	-2	/	/
COC(=O)c1cc(NC(=O)NC2CCCCN(Cc3ccc(Cl)cc3)C2=O)cc(C(=O)OC)c1 (centres undefined)	/	/	5	/	/
CCN(CC)c1ccc(NC(=O)CCCOc2cccc(C)c2)cc1	1	/	-4	-5	/
NS(=O)(=O)c1ccc(CCn2c(=S)[nH]c3ccc(F)cc3c2=O)cc1	4	1	58*	-3	40*	RORg counter=>40
COc1ccc(NC(=O)COc2nsnc2N2CCOCC2)cc1	1	3	1	2	/
Nc1c(C(=O)Nc2ccccc2F)sc2nc(Cc3ccccc3)cc(C(F)(F)F)c12	9	-9	108*	17	81*
OC[C@@H](O)[C@H](O)[C@@H](O)[C@H](O)CO	/	/	-4	/	/
CCOC(=O)c1sc2nc(C(C)C)c3c(c2c1N)CC(C)(C)OC3	1	-1	23*	0	2
Cc1ccccc1CN(C)CCS(=O)(=O)c1cc(Cl)ccc1Cl	0	-2	16*	-1	8
CCC(NC(=O)Cn1c(-c2ccccc2)cc(C(C)=O)c1C)c1ccccc1 (centres undefined)	/	/	0	/	/
Cc1noc(C)c1NC(=O)Nc1ccc2c(c1)C(=O)N([C@@H](C)CO)C[C@@H](C)[C@H](CN(C)S(=O)(=O)c1ccc(F)cc1)OCCCC[C@H](C)O2	/	/	-4	/	/
CCN(CC)c1ccc2cc(-c3nc4ccccc4[nH]3)c(=O)oc2c1	-87	-7	/	-72	/
